Results: ChEMBL document CHEMBL2021821, “N-phosphonocarbonylpyrrolidine derivatives of guanine: a new class of bi-substrate inhibitors of human purine nucleoside phosphorylase” (J Med Chem, 2012)

Tests used:
[1] = molecular target: T1, Purine nucleoside phosphorylase (Homo sapiens, UniProt P00491); assay: Competitive inhibition of human recombinant PNP using MSEG as substrate by Dixon-plot analysis
T1 sequence (P00491 whole entry): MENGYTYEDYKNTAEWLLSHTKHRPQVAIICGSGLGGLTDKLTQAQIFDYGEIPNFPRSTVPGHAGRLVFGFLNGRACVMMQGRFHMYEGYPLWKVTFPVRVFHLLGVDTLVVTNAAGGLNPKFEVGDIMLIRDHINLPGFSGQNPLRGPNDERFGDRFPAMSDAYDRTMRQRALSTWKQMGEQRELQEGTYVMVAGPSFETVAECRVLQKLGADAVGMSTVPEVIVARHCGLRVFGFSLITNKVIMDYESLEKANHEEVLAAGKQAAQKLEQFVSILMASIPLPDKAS
In short: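 Human recombinant PNP. Assay mix was 50 mM Tris pH 7.5 with MESG at 40 or 80, constant 500 phosphate and inhibitor 0–500 nM. Enzyme addition started phosphorolysis, read at 360 nm for 5–7 min from initial rates. Ki was taken from Dixon plots (1/v vs [I]) over three independent measurements.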

[2] = molecular target: T1, Purine nucleoside phosphorylase; assay: Competitive inhibition of PNP in human K562 cells using MSEG as substrate by Dixon-plot analysis; type: cell-based
[3] = molecular target: T1, Purine nucleoside phosphorylase; assay: Competitive inhibition of PNP in human PBMC using MSEG as substrate by Dixon-plot analysis
[4] = molecular target: T1, Purine nucleoside phosphorylase; assay: Competitive inhibition of PNP in human OPM2 cells using MSEG as substrate by Dixon-plot analysis; type: cell-based, OPM-2
[5] = molecular target: T1, Purine nucleoside phosphorylase; assay: Competitive inhibition of PNP in human Jurkat cells using MSEG as substrate by Dixon-plot analysis; type: cell-based
[6] = molecular target: T1, Purine nucleoside phosphorylase; assay: Competitive inhibition of PNP in human HBL2 cells using MSEG as substrate by Dixon-plot analysis; type: cell-based
[7] = molecular target: T1, Purine nucleoside phosphorylase; assay: Competitive inhibition of PNP in human RPMI8226 cells using MSEG as substrate by Dixon-plot analysis; type: cell-based, RPMI-8226
[8] = molecular target: T1, Purine nucleoside phosphorylase; assay: Competitive inhibition of PNP in human MC116 cells using MSEG as substrate by Dixon-plot analysis; type: cell-based
[9] = molecular target: T1, Purine nucleoside phosphorylase; assay: Competitive inhibition of PNP in human AML cells obtained from patients using MSEG as substrate by Dixon-plot analysis; type: cell-based
[10] = molecular target: T1, Purine nucleoside phosphorylase; assay: Competitive inhibition of PNP in human HBL2 tumor cells using MSEG as substrate by Dixon-plot analysis; type: cell-based
[11] = molecular target: T1, Purine nucleoside phosphorylase; assay: Competitive inhibition of PNP in human DoHH2 cells using MSEG as substrate by Dixon-plot analysis; type: cell-based
[12] = molecular target: T1, Purine nucleoside phosphorylase; assay: Competitive inhibition of PNP in human CML cells obtained from patients using MSEG as substrate by Dixon-plot analysis; type: cell-based
[13] = molecular target: T1, Purine nucleoside phosphorylase; assay: Competitive inhibition of PNP in human SU-DHL-1 cells using MSEG as substrate by Dixon-plot analysis; type: cell-based
[14] = molecular target: T1, Purine nucleoside phosphorylase; assay: Competitive inhibition of PNP in human MINO cells using MSEG as substrate by Dixon-plot analysis; type: cell-based
[15] = molecular target: T1, Purine nucleoside phosphorylase; assay: Inhibition of human recombinant PNP using MSEG as substrate preincubated with inhibitor within 10 to 20 mins measured after 5 mins by HPLC analysis
In short: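 Recombinant human PNP (0.002 units) preincubated with inhibitor (0–250 nM) in 50 mM Tris pH 7.5 at 20 C for 0, 10 or 20 min. Then phosphate (final 500 µM) and MESG (final 20 µM) added; incubated 2 and 5 min at 25 C, aliquots quenched with HCl. MESG phosphorolysis measured by HPLC; activity expressed relative to no-inhibitor assays.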

Ki [1]	Ki [2]	Ki [3]	Ki [4]	Ki [5]	Ki [6]	Ki [7]	Ki [8]	Ki [9]	Ki [10]	Ki [11]	Ki [12]	Ki [13]	Ki [14]	IC50 [15]	SMILES
25 nM	60 nM	20 nM	78 nM	16 nM	98 nM	50 nM	50 nM	60 nM	100 nM	50 nM	77 nM	38 nM	30 nM		Nc1nc2c(ncn2[C@H]2CCN(C(=O)P(=O)(O)O)C2)c(=O)[nH]1
7 nM	10 nM	10 nM	16 nM	10 nM	16 nM	20 nM	11 nM	12 nM	24 nM	6 nM	14 nM	11 nM	10 nM	10 nM	Nc1nc2c(ncn2[C@@H]2CN(C(=O)P(=O)(O)O)C[C@@H]2O)c(=O)[nH]1
